# Assays:
# [1] = Metabolic stability in human liver microsomes assessed as compound recovery after 15 mins by LC-MS/MS; type: ADME, Microsome; conditions: read-out: Stability
# How it was run: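 Compound is incubated at 37 °C with 1 mg/mL human liver microsomes in phosphate buffer with an NADPH-generating system (glucose-6-phosphate, NADP, G6P dehydrogenase) plus MgCl2 and KCl. Levels at 0 and 15 min are measured by LC–MS/MS, and percent remaining is taken from their ratio.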
# HepG2 = experiment: Inhibition of fatty acid synthesis in human HepG2 cells assessed as [14C]acetate incorporation after 2 hrs by liquid scintillation counter; type: functional, cell-based; conditions: HepG2, 2 h
# How it was run: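 HepG2 cells are plated at 3 × 10^5/well and grown 48 h in DMEM/10% FBS. They are serum-starved 1 h in DMEM with 1.5% BSA, with or without compound. Radiolabelled acetate is added for 2 h. Cells are washed, then saponified with KOH for 2 h at 70 °C. After hexane washes and acidification to pH <2, fatty acids are extracted into hexane.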
# Acetyl-CoA carboxylase [2] = target: Acetyl-CoA carboxylase (Homo sapiens, UniProt Q13085+O00763); experiment: Inhibition of human ACC1/2 assessed as [14C]malonyl-CoA synthesis; type: protein assay
# How it was run: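 Enzyme source: human liver cytosol, ammonium sulfate precipitated (30%) and anion-exchange purified in MOPS pH 7.5 buffer. It is preincubated with compound or DMSO for 30 min at 37 °C in Tris acetate pH 7.5 buffer. Substrates are 2.12 mM ATP, 18.2 mM NaHCO3 and [14C]acetyl-CoA. Unreacted acetyl-CoA is converted to acetyl-carnitine and retained on cation-exchange resin, and eluted [14C]malonyl-CoA is counted. IC50 is the mean of at least two experiments.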
# [3] = Chemical stability of the compound in simulated gastric media assessed as compound recovery at pH 1.2 after 3 hrs by HPLC method; type: physicochemical; conditions: read-out: Stability
# How it was run: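 Acid stability: compound is held in aqueous solution at pH 1.2 for 3 h at 37 °C. Parent remaining is quantified by HPLC.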
# Acetyl-CoA carboxylase [4] = target: Acetyl-CoA carboxylase (Rattus norvegicus, UniProt P11497+Q1HEC0); experiment: Inhibition of rat ACC1/2 assessed as malonyl-CoA synthesis; type: protein assay
# How it was run: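 Rat liver cytosolic ACC is preincubated with compound or DMSO for 30 min at 37 °C in Tris acetate pH 7.5 buffer. The reaction uses the liver-ACC substrate mix: 2.12 mM ATP, 18.2 mM NaHCO3 and [14C]acetyl-CoA. Residual acetyl-CoA is removed as acetyl-carnitine on cation-exchange resin, and [14C]malonyl-CoA in the eluate is counted. IC50 is the mean of at least two experiments.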
Structure (SMILES),remaining at 0.25 h [1],IC50 (Acetyl-CoA carboxylase [2]),remaining at 3 h [3],IC50 (Acetyl-CoA carboxylase [4]),IC50 (HepG2)
CCNC(=O)Nc1sc2ccccc2c1C(=O)N1CCN(C2CCN(C(=O)C(C)(C)C)CC2)CC1,,109 nM,,,450 nM
CCNC(=O)Nc1sc2ccccc2c1C(=O)N1CCN(C2CCN(C(=O)OC)CC2)CC1,,175 nM,,,
CCNC(=O)Nc1sc2ccccc2c1C(=O)N1CCN(C2CCN(C(=O)C3CCCC3)CC2)CC1.O=C(O)/C=C\C(=O)O,,49 nM,,,309 nM
CCNC(=O)Nc1sc2cc(C)ccc2c1C(=O)N1CCN(C2CCN(C(=O)OC(C)(C)CF)CC2)CC1,84%,32 nM,,,73 nM
CCNC(=O)Nc1sc2ccccc2c1C(=O)N1CCN(C2CCN(C(=O)OC(C)(C)C)CC2)CC1,,24 nM,23%,,79 nM
CCNC(=O)Nc1sc2ccccc2c1C(=O)N1CCN(C2CCN(C(=O)C(C)C)CC2)CC1,,131 nM,,,
CCNC(=O)Nc1sc2ccccc2c1C(=O)N1CCN(C2CCN(C(=O)OCC)CC2)CC1,,55 nM,,,228 nM
CCNC(=O)Nc1sc2ccccc2c1C(=O)N1CCN(C2CCN(C(=O)OC(C)(C)C(F)(F)F)CC2)CC1,5%,31 nM,100%,,81 nM
CCNC(=O)Nc1sc2ccccc2c1C(=O)N1CCN(C2CCN(C(=O)OC3CCCC3)CC2)CC1,,52 nM,,,512 nM
CCNC(=O)Nc1sc2ccccc2c1C(=O)N1CCN(C2CCN(C(=O)CC)CC2)CC1,,597 nM,,,
CCNC(=O)Nc1sc2ccccc2c1C(=O)N1CCN(C2CCN(C(=O)C3CCN(C(C)=O)CC3)CC2)CC1.O=C(O)/C=C\C(=O)O,,74 nM,,,
CCNC(=O)Nc1sc2cc(F)ccc2c1C(=O)N1CCN(C2CCN(C(=O)OC(C)(C)C(F)(F)F)CC2)CC1,17%,62 nM,,,
CCNC(=O)Nc1sc2ncccc2c1C(=O)N1CCN(C2CCN(C(=O)OC(C)(C)C(F)(F)F)CC2)CC1,3%,45 nM,,,67 nM
CCCC(=O)N1CCC(N2CCN(C(=O)c3c(NC(=O)NCC)sc4ccccc34)CC2)CC1,,242 nM,,,
CCCCC(=O)N1CCC(N2CCN(C(=O)c3c(NC(=O)NCC)sc4ccccc34)CC2)CC1,,207 nM,,,
CC(=O)N1CCC(C(=O)N2CCC(N3CCN(C(=O)c4cc(-c5ccc(C)cc5)nc(-c5ccc(C)cc5)c4)CC3)CC2)CC1,,,,70 nM,
CCNC(=O)Nc1sc2ccccc2c1C(=O)N1CCN(C2CCN(C(=O)OC3CCCCC3)CC2)CC1,,76 nM,,,635 nM
CCNC(=O)Nc1sc2cc(OC)ccc2c1C(=O)N1CCN(C2CCN(C(=O)OC(C)(C)C(F)(F)F)CC2)CC1,29%,27 nM,,,67 nM
CCNC(=O)Nc1sc2ccccc2c1C(=O)N1CCN(C2CCN(C(=O)CC(C)C)CC2)CC1,,144 nM,,,

# Now from value to compound, other results behind:
remaining at 0.25 h [1],IC50 (Acetyl-CoA carboxylase [2]),remaining at 3 h [3],IC50 (Acetyl-CoA carboxylase [4]),Structure (SMILES),IC50 (HepG2)
77%,60 nM,,,CCNC(=O)Nc1sc2cc(C)ccc2c1C(=O)N1CCN(C2CCN(C(=O)OC(C)C)CC2)CC1,628 nM
,117 nM,,,CCNC(=O)Nc1sc2ccncc2c1C(=O)N1CCN(C2CCN(C(=O)OC(C)(C)C(F)(F)F)CC2)CC1,
,81 nM,,,CCNC(=O)Nc1sc2ccccc2c1C(=O)N1CCN(C2CCN(C(=O)C3CCCCC3)CC2)CC1,146 nM
3%,17 nM,98%,,CCNC(=O)Nc1sc2ccccc2c1C(=O)N1CCN(C2CCN(C(=O)OC(C)(C)CF)CC2)CC1,61 nM
3%,28 nM,,,CCNC(=O)Nc1sc2ccccc2c1C(=O)N1CCN(C2CCN(C(=O)OC(C)C)CC2)CC1,208 nM
,119 nM,,,CCNC(=O)Nc1sc2ccccc2c1C(=O)N1CCN(C2CCN(C(=O)NC(C)(C)C)CC2)CC1,775 nM
67%,41 nM,,,CCNC(=O)Nc1sc2cnccc2c1C(=O)N1CCN(C2CCN(C(=O)OC(C)(C)C(F)(F)F)CC2)CC1,152 nM
51%,38 nM,,,CCNC(=O)Nc1sc2cc(Cl)ccc2c1C(=O)N1CCN(C2CCN(C(=O)OC(C)(C)C(F)(F)F)CC2)CC1,
,1864 nM,,,CCNC(=O)Nc1sc2ccccc2c1C(=O)N1CCN(C2CCN(C(C)=O)CC2)CC1,
13%,12 nM,,,CCNC(=O)Nc1sc2cccnc2c1C(=O)N1CCN(C2CCN(C(=O)OC(C)(C)C(F)(F)F)CC2)CC1,49 nM
3%,32 nM,,,CCNC(=O)Nc1sc2ccc(C)cc2c1C(=O)N1CCN(C2CCN(C(=O)OC(C)C)CC2)CC1,254 nM
7%,98 nM,,,CCNC(=O)Nc1sc2cc(C(F)(F)F)ccc2c1C(=O)N1CCN(C2CCN(C(=O)OC(C)(C)C(F)(F)F)CC2)CC1,
,33 nM,,,CC(=O)N1CCC(C(=O)N2CCC(N3CCN(C(=O)c4cc(-c5ccc(C)cc5)nc(-c5ccc6[nH]c(C)c(C)c6c5)c4)CC3)CC2)CC1,294 nM

# From ChEMBL document CHEMBL1681752, “Discovery of novel (4-piperidinyl)-piperazines as potent and orally active acetyl-CoA carboxylase 1/2 non-selective inhibitors: F-Boc and triF-Boc groups are acid-stable bioisosteres for the Boc group” (Bioorg Med Chem, 2011)
